# Laboratory results reported in ChEMBL document CHEMBL1138736, “Imidazoquinoxaline Src-family kinase p56Lck inhibitors: SAR, QSAR, and the discovery of (S)-N-(2-chloro-6-methylphenyl)-2-(3-methyl-1-piperazinyl)imidazo- [1,5-a]pyrido[3,2-e]pyrazin-6-amine (BMS-279700) as a potent and orally active inhibitor with excellent in vivo antiinflammatory activity” (J Med Chem, 2004).
# Where “and” joins values, the source holds several entries; their conditions need not be identical. Identical values can stand only once.
# Key:
# [1] = Inhibition of recombinant p56 Lck tyrosine kinase expressed in insect cells
# Method in brief: (§1)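 His-tagged recombinant Lck made in insect cells by baculovirus and purified on nickel affinity resin. Kinase buffer is 20 mM MOPS pH 7 with 10 mM MgCl2, and the test compound is present. It is stopped after 10 min with TCA/pyrophosphate then BSA. Enolase is precipitated at 4 °C, filtered and counted by scintillation.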
# [2] = Inhibition of Human PBL (T cell) proliferation; type: functional
# Method in brief: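 Normal human peripheral blood T cells are added with test compound and anti-CD28 (E.3) antibody to wells precoated with anti-CD3 mAb (G19-4). After 3 days [3H]-thymidine is added, and after further incubation the cells are harvested and incorporation is counted by scintillation.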
# Protein kinase C (PKC) = experiment: Inhibition of PKC kinase; type: protein assay
# [3] = molecular target: Tyrosine-protein kinase Fgr (Homo sapiens, UniProt P09769); experiment: Inhibition of Fgr protein kinase
# Chain of Tyrosine-protein kinase Fgr (P09769 whole entry): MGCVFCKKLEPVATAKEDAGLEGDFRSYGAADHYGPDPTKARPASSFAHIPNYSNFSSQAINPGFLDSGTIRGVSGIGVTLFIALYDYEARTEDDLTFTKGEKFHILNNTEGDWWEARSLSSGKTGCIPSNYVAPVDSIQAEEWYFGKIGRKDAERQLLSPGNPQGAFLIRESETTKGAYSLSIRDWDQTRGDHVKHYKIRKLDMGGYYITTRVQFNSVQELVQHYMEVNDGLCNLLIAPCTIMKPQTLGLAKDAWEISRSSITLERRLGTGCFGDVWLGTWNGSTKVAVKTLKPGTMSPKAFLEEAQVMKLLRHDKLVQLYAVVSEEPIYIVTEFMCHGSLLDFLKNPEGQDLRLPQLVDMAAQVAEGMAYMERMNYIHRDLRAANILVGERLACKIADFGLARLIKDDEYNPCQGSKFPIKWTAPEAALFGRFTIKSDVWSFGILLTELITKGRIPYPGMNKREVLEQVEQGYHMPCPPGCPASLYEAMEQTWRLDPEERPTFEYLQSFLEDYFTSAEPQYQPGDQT
# [4] = molecular target: Tyrosine-protein kinase Lyn (Homo sapiens, UniProt P07948); experiment: Inhibition of Lyn kinase
# Chain of Tyrosine-protein kinase Lyn (P07948 whole entry): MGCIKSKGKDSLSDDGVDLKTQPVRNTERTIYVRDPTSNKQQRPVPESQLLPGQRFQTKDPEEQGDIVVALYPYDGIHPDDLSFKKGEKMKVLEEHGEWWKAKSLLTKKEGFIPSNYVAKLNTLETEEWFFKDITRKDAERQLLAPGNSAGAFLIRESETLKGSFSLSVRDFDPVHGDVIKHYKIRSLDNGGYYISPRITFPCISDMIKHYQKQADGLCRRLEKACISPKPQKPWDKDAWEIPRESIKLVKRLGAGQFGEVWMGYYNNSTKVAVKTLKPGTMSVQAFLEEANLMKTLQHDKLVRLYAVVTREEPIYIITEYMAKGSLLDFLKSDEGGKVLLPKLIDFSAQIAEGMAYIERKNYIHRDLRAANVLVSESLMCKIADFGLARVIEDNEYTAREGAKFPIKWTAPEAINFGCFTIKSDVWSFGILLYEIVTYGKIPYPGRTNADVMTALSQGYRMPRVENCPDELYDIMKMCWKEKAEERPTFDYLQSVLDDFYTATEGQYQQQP
# [5] = molecular target: Tyrosine-protein kinase Yes (Homo sapiens, UniProt P07947); experiment: Inhibition of Yes kinase
# Chain of Tyrosine-protein kinase Yes (P07947 whole entry): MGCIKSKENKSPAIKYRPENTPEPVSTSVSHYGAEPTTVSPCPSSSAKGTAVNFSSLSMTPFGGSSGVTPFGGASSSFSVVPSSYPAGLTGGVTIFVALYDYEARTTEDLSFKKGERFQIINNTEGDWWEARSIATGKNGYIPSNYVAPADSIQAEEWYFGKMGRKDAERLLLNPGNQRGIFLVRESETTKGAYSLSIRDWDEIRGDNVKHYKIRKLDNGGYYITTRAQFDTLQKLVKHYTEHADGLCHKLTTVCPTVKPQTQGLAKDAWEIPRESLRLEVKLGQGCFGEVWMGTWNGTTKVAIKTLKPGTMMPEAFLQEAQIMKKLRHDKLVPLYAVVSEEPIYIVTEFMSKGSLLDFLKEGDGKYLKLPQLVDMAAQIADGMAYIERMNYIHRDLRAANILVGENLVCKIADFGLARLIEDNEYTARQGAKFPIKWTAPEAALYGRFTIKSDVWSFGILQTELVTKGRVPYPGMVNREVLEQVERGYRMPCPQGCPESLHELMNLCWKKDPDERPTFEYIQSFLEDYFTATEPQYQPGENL
# [6] = Binding affinity for recombinant Lck/Yes-related tyrosine kinase expressed in insect cells
# [7] = molecular target: Tyrosine-protein kinase HCK (Homo sapiens, UniProt P08631); experiment: Inhibition of Hck kinase
# Chain of Tyrosine-protein kinase HCK (P08631 whole entry): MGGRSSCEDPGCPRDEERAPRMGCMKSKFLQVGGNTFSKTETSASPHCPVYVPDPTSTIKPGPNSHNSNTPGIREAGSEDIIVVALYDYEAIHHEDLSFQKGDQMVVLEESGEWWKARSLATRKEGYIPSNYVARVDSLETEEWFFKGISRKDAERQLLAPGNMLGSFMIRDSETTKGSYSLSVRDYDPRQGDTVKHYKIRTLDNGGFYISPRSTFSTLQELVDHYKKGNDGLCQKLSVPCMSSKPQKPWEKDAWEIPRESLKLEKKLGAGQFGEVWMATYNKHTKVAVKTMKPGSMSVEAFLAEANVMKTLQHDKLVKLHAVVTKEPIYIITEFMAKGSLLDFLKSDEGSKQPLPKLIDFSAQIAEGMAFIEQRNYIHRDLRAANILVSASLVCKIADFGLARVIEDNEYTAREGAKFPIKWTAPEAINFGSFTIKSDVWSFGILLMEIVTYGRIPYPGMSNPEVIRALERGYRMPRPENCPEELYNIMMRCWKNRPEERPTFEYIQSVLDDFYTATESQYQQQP
# [8] = Inhibition of p56 Lck tyrosine kinase; method in brief: as §1
# [9] = molecular target: Tyrosine-protein kinase Fyn (Homo sapiens, UniProt P06241); experiment: Inhibition of Fyn protein kinase
# Chain of Tyrosine-protein kinase Fyn (P06241 whole entry): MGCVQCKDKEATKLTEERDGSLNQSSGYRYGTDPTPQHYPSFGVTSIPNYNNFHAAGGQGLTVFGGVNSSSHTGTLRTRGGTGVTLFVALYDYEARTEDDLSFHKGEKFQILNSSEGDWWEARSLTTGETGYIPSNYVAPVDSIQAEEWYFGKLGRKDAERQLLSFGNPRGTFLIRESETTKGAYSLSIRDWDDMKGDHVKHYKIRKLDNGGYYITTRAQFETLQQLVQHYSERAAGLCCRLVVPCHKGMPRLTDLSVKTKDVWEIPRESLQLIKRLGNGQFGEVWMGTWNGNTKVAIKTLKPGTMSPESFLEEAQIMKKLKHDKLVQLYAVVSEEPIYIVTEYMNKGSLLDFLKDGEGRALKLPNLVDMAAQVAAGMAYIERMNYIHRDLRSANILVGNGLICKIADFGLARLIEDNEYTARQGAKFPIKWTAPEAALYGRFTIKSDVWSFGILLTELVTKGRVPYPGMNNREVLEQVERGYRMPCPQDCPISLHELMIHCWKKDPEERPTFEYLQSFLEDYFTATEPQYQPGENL
# [10] = Inhibition of Platelet-derived growth factor receptor
# [11] = molecular target: T1, Inhibitor of nuclear factor kappa-B kinase subunit beta (Homo sapiens, UniProt O14920); experiment: Inhibition of I-kappa-B-kinase beta
# T1 sequence (O14920 whole entry): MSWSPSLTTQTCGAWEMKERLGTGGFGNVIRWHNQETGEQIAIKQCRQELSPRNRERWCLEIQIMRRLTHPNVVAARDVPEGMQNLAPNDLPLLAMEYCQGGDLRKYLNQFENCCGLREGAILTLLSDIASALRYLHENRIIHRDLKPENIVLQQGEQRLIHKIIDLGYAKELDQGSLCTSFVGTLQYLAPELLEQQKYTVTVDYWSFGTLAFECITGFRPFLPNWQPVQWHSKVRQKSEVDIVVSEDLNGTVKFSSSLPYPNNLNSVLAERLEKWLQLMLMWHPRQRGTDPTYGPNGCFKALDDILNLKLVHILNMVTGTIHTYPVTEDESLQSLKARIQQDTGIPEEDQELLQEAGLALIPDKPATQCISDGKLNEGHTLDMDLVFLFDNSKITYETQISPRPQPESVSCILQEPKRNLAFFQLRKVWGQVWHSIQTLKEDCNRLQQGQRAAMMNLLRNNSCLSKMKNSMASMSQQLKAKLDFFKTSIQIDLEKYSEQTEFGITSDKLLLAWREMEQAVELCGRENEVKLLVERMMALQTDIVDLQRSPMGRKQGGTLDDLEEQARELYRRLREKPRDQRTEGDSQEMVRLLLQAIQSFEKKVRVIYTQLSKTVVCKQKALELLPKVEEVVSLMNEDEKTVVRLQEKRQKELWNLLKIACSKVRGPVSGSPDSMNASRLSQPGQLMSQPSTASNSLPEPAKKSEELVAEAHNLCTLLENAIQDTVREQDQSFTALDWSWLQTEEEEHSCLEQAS
# MAP kinase p38 = MAP kinase p38 (Homo sapiens, UniProt O15264+Q15759+Q16539+P53778); experiment: Inhibition of p38 MAP-kinase; type: protein assay
# [12] = Inhibition of Blk kinase
# [13] = molecular target: T2, Inhibitor of nuclear factor kappa-B kinase subunit alpha (Homo sapiens, UniProt O15111); experiment: Inhibition of I kappa-B kinase alpha
# T2 sequence (O15111 whole entry): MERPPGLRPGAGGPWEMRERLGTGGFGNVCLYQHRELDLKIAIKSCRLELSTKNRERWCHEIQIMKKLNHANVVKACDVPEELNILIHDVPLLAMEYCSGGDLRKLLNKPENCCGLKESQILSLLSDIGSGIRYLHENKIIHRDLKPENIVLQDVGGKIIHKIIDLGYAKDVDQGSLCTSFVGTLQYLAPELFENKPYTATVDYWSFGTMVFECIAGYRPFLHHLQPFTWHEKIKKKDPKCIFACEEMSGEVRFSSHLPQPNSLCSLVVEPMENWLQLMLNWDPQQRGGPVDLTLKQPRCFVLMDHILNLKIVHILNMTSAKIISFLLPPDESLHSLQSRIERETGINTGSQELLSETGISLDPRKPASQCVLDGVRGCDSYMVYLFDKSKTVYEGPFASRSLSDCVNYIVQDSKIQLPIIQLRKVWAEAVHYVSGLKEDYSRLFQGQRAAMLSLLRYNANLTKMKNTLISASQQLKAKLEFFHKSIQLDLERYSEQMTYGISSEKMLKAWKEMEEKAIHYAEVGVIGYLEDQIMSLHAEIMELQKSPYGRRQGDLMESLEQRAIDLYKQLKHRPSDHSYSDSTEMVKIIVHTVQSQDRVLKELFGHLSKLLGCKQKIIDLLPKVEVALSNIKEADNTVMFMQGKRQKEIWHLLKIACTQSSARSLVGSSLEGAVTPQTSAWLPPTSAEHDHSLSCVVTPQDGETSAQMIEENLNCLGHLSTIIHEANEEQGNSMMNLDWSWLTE
# [14] = molecular target: Tyrosine-protein kinase SYK (Homo sapiens, UniProt P43405); experiment: Inhibition of Syk protein tyrosine kinase
# [15] = molecular target: Receptor tyrosine-protein kinase erbB-2 (Homo sapiens, UniProt P04626); experiment: Inhibition of HER2 kinase
# Chain of Receptor tyrosine-protein kinase erbB-2 (P04626 whole entry): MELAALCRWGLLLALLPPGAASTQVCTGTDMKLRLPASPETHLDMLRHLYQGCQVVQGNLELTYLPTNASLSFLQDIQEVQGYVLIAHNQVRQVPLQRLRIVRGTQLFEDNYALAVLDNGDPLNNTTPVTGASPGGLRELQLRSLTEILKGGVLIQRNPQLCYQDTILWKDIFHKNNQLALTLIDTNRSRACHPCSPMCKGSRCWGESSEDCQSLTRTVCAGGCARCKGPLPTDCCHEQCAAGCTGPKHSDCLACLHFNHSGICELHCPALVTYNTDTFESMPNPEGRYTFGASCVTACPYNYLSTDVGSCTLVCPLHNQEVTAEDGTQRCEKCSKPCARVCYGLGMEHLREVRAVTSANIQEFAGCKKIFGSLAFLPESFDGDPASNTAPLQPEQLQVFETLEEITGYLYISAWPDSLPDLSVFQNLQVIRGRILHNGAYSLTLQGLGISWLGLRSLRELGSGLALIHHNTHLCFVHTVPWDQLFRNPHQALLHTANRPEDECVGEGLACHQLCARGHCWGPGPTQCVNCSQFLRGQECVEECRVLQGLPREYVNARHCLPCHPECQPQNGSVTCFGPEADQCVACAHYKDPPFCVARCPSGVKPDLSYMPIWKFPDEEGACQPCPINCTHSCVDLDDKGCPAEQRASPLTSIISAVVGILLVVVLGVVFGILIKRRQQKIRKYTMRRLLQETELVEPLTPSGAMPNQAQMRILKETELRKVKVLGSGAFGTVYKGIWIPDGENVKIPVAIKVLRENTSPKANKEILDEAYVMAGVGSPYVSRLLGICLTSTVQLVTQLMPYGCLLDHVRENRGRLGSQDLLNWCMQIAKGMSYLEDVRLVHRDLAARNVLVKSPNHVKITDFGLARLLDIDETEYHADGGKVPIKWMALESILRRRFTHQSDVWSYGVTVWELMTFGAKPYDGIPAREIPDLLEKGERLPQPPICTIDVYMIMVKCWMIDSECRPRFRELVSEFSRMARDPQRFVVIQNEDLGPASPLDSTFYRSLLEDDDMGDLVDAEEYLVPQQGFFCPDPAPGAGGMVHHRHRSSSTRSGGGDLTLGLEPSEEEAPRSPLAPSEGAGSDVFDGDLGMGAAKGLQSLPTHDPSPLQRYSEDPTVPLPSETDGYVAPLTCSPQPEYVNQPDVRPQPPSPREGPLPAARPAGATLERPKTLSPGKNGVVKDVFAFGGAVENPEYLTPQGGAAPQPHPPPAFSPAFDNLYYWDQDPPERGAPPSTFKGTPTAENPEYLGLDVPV
# [16] = Inhibition of Protein kinase A
# [17] = molecular target: T3, Tyrosine-protein kinase ZAP-70 (Homo sapiens, UniProt P43403); experiment: Inhibition of Zeta-chain (TCR) associated protein kinase 70 kDa (ZAP-70)
# T3 sequence (P43403 whole entry): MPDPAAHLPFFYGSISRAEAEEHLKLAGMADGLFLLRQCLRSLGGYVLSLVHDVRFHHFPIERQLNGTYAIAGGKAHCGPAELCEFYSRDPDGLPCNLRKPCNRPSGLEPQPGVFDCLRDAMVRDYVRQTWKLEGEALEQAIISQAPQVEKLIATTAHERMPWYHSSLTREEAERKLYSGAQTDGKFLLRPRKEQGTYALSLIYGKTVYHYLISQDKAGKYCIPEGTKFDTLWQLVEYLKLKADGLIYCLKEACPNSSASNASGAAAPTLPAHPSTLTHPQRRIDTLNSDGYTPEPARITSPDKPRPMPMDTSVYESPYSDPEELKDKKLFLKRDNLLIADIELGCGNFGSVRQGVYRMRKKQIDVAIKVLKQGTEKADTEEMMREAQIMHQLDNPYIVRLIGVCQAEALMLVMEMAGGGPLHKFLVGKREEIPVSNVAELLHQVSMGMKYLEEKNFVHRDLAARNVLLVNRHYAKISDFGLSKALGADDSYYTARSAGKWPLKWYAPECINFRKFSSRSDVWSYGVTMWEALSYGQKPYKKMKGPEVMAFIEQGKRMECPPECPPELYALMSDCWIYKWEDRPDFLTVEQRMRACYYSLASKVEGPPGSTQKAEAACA
# [18] = Binding affinity for recombinant p56 Lck tyrosine kinase expressed in insect cells; method in brief: as §1
Structure (SMILES),IC50 [1],IC50 ([2]; Homo sapiens),further results
Cc1cccc(Cl)c1Nc1nc2ccc(N3CCN(CCN(C)C)CC3)nc2n2cncc12,2 nM,250 nM,
Cc1cccc(Cl)c1Nc1nc2ccncc2n2cncc12,1400 nM,,
Cc1cccc(Cl)c1Nc1nc2ccc(N(C)CCO)nc2n2cncc12,3 nM,620 nM,
CCN(CC)c1ccc2nc(Nc3c(C)cccc3Cl)c3cncn3c2n1,2 nM,2100 nM,
Cc1cccc(Cl)c1Nc1nc2ccc(N3CC[C@@H](N)C3)nc2n2cncc12,7 nM,310 nM,
COc1ncc2c(n1)nc(Nc1c(C)cccc1Cl)c1cncn12,> 780 nM,,
Cc1cccc(Cl)c1Nc1nc2ccc(N3CCN[C@@H](C)C3)nc2n2cncc12,,,IC50 (Protein kinase C (PKC)): > 10000 nM; IC50 [3]: 2.8 nM; IC50 [4]: 0.5 nM; IC50 [5]: 4.7 nM; Kd [6]: 0.17 nM; Ki [6]: 0.55 nM; IC50 [7]: 23 nM; IC50 [8]: 4 nM; IC50 [9]: 5 nM; IC50 [10]: > 1000 nM; IC50 [11]: > 10000 nM; IC50 (MAP kinase p38): 380 nM; IC50 [12]: 27 nM; IC50 [2]: 273 nM and > 100 nM; IC50 [13]: > 10000 nM; IC50 [14]: > 10000 nM; IC50 [15]: > 1000 nM; IC50 [16]: > 10000 nM; IC50 [17]: > 1000 nM
Cc1cccc(Cl)c1Nc1nc2cnccc2n2cncc12,77 nM,,
Cc1cccc(Cl)c1Nc1nc2ccc(N3CCCCC3)nc2n2cncc12,7 nM,,
COc1ccc2nc(Nc3c(C)cccc3Cl)c3cncn3c2n1,19 nM,1800 nM,
Cc1cccc(Cl)c1Nc1nc2ccc(N(C)C[C@H](O)CO)nc2n2cncc12,13 nM,630 nM,
Cc1cccc(Cl)c1Nc1nc2ccc(N(C)CCN(C)C)nc2n2cncc12,71 nM,,
Cc1cccc(Cl)c1Nc1nc2ncccc2n2cncc12,90 nM,,
Cc1cccc(Cl)c1Nc1nc2cnc(N3C[C@@H](C)N[C@@H](C)C3)cc2n2cncc12,29 nM,,
Cc1cccc(Cl)c1Nc1nc2ccc(-n3ccnc3)nc2n2cncc12,5 nM,470 nM,
Cc1cccc(Cl)c1Nc1nc2ccc(N3C[C@@H](O)[C@H](O)C3)nc2n2cncc12,5 nM,440 nM,
Cc1cccc(Cl)c1Nc1nc2ccc(N(CCO)CCO)nc2n2cncc12,4 nM,620 nM,
Cc1cccc(Cl)c1Nc1nc2cc(N(C)CCN(C)C)ncc2n2cncc12,240 nM,,
Cc1cccc(Cl)c1Nc1nc2ccc(NCCO)nc2n2cncc12,3 nM,490 nM,
Cc1cccc(Cl)c1Nc1nc2ccc(N3CCCNCC3)nc2n2cncc12,6 nM,540 nM,
Cc1cccc(Cl)c1Nc1nc2ccc(N3CCOCC3)nc2n2cncc12,1 nM,1900 nM,
Cc1cccc(Cl)c1Nc1nc2ccccc2n2cncc12,9 nM,5000 nM,
Cc1cccc(Cl)c1Nc1nc2ccc(N3CCN[C@H](C)C3)nc2n2cncc12,2 nM,240 nM,

Structure (SMILES),IC50 [1],IC50 ([2]; Homo sapiens),further results
COc1cc2nc(Nc3c(C)cccc3Cl)c3cncn3c2cc1OC,,670 nM,
Cc1cccc(C)c1Nc1nc2ccc(N3CCNCC3)nc2n2cncc12,1 nM,230 nM,
Cc1cccc(Cl)c1Nc1nc2ccc(N3CC[C@@H](O)C3)nc2n2cncc12,8 nM,730 nM,
COc1cc2c(cc1NCCN(C)C)nc(Nc1c(C)cccc1Cl)c1cncn12,,194 nM,
Cc1cccc(Cl)c1Nc1nc2ccc(N3C[C@H](O)[C@@H](O)C3)nc2n2cncc12,13 nM,> 2000 nM,
Cc1cccc(Cl)c1Nc1nc2ccc(N3CCN(CCO)CC3)nc2n2cncc12,9 nM,240 nM,
Cc1cccc(Cl)c1Nc1nc2ccc(N3CC[C@H](N)C3)nc2n2cncc12,6 nM,370 nM,
Cc1cccc(Cl)c1Nc1nc2ccc(N3CCN[C@@H](CO)C3)nc2n2cncc12,5 nM,270 nM,
Cc1cccc(C)c1Nc1nc2ncccc2n2cncc12,150 nM,,
COc1ccc2c(c1)nc(Nc1c(C)cccc1Cl)c1cncn12,,2600 nM,
CC1=NN(C)C2C1N=C(Nc1c(C)cccc1Cl)c1cnc(C)n12 (stereo unspecified),> 780 nM,,
Cc1cccc(Cl)c1Nc1nc2cc(N3CCNCC3)ncc2n2cncc12,163 nM,,
Brc1ccccc1Nc1nc2ccccc2n2cncc12,,17000 nM,
Cc1cccc(Cl)c1Nc1nc2ccc(Cl)nc2n2cncc12,25 nM,,
Cc1cccc(Cl)c1Nc1nc2ccc(N(C)C)nc2n2cncc12,1 nM,1200 nM,Log IC50 [18]: 3 µM
Cc1cccc(Cl)c1Nc1nc2ccc(N3CCN(C)CC3)nc2n2cncc12,1 nM,400 nM,
Cc1cccc(Cl)c1Nc1nc2ccc(N3C[C@@H](C)N[C@@H](C)C3)nc2n2cncc12,2 nM,400 nM,
Cc1cccc(Cl)c1Nc1nc2cc(N(C)CCN3CCOCC3)ncc2n2cncc12,103 nM,,
Cc1cccc(Cl)c1NC1=NC2N=CN(C)C2n2c1cnc2C (stereo unspecified),> 780 nM,,
Cc1cccc(Cl)c1Nc1nc2ccc(N3CC[C@H](O)C3)nc2n2cncc12,4 nM,340 nM,
Cc1cccc(Cl)c1Nc1nc2ccc(N3CCN[C@H](CO)C3)nc2n2cncc12,3 nM,180 nM,
Cc1cccc(Cl)c1Nc1nc2cccnc2n2cncc12,30 nM,,
Cc1cccc(Cl)c1Nc1nc2ccc(N(C)C[C@@H](O)CO)nc2n2cncc12,7 nM,300 nM,
